For 35 compounds, Activity, IC50 and CC50 results are on record in ChEMBL document CHEMBL4411280, “Synthesis, structure activity relationship and in vitro anti-influenza virus activity of novel polyphenol-pentacyclic triterpene conjugates” (Eur J Med Chem, 2019).

The IC50 is the concentration needed to halve the response being measured. Usually CC50 stands for the concentration at which the toxic effect on the cells reaches its halfway point. Read a high CC50 as lower toxicity to the cells.

Calls of active or inactive are those of the source. No cut-off for these calls is given here. Bounds are passed on as bounds.

One series concerns MDCK. Briefly: Cytotoxicity against MDCK cells at 50 uM after 40 hrs by CellTiter-Glo assay. In kind it is cell-based, Canis lupus familiaris. As to conditions: dog. In outline:
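Single-concentration toxicity screen at 50 μM final on MDCK cells for 40 h, read by CellTiter-Glo. 0.5% DMSO final as negative control. Triplicate experiments, standard deviations shown.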

The test system of series [1] is Influenza A virus. Briefly: Antiviral activity against Influenza A virus A/WSN/33/H1N1 infected in MDCK cells assessed as reduction in virus-induced cytopathic effect at 50 uM after 40 hrs by CellTiter-Glo assay. The class given is functional, organism-based. In outline: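 Single-concentration screen at 50 μM final. MDCK cells infected with A/WSN/33 (H1N1) at MOI 0.1 in DMEM/1% FBS with TPCK-trypsin for 40 h, viability by CellTiter-Glo. 0.5% DMSO final as negative control, oseltamivir as positive control. Triplicate experiments, standard deviations shown.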
For orientation: Protection from cytopathic effect is a common read-out in antiviral testing.

Series [2] relates to Influenza A virus. The experiment in a line: Antiviral activity against Influenza A virus A/WSN/33/H1N1 infected in MDCK cells assessed as reduction in virus-induced cytopathic effect after 40 hrs by CellTiter-Glo assay. As to conditions: A/WSN/33/H1N1, MDCK. The class given is functional, organism-based. In outline: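 MDCK cells seeded overnight, infected with influenza A/WSN/33 (H1N1) at MOI 0.1. Kept in DMEM with 1% FBS, test compound, TPCK-treated trypsin and 1% final DMSO for 40 h. Cell viability read by CellTiter-Glo luminescence. IC50 taken from dose-response.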

A short description of series [3]: Cytotoxicity against MDCK cells after 40 hrs by CellTiter-Glo assay. In kind it is cell-based, Canis lupus familiaris. The following applies: dog. In outline: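 MDCK cells grown overnight in medium with 1% FBS, then exposed to increasing compound concentrations for 40 h. Viability measured by CellTiter-Glo luminescence, and CC50 derived from it.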
A general note: Cellular ATP, detected with luciferase, serves as a proxy for viable cell number.

As to `CC1(C)CC[C@]2(C(=O)NCCNC(=O)c3ccc(O)cc3O)[C@H](O)C[C@]3(C)C(=CC[C@@H]4[C@@]5(C)CC[C@H](O)C(C)(C)[C@@H]5CC[C@]43C)[C@@H]2C1`, the Activity result in the series on MDCK is on record as “Toxic”.

As to `C[C@H]1[C@H](C)CC[C@]2(C(=O)NCCNC(=O)c3cc(O)cc(O)c3)CC[C@]3(C)C(=CC[C@@H]4[C@@]5(C)CC[C@H](O)C(C)(C)[C@@H]5CC[C@]43C)[C@H]12`, in the series with MDCK, the Activity entry is recorded as “Toxic”. `C=C(C)[C@@H]1CC[C@]2(C(=O)NCCNC(=O)/C=C/c3ccc(O)cc3)CC[C@]3(C)[C@H](CC[C@@H]4[C@@]5(C)CC[C@H](O)C(C)(C)[C@@H]5CC[C@]43C)[C@@H]12`: the Activity result with MDCK is reported as “Non-Toxic”. Besides, in the series on Influenza A virus [1], the result was Active. The concentration for half-maximal inhibition (IC50) in the series with Influenza A virus [2] stood at 15.7 µM. For the same compound, in series [3], the CC50 at 40 h is over 100 µM. As for `C=C(C)[C@@H]1CC[C@]2(C(=O)NCCNC(=O)/C=C/c3ccccc3)CC[C@]3(C)[C@H](CC[C@@H]4[C@@]5(C)CC[C@H](O)C(C)(C)[C@@H]5CC[C@]43C)[C@@H]12`, the Activity result with MDCK is reported as “Non-Toxic”. `C=C(C)[C@@H]1CC[C@]2(C(=O)NCCNC(=O)c3cc(OCc4ccccc4)cc(OCc4ccccc4)c3)CC[C@]3(C)[C@H](CC[C@@H]4[C@@]5(C)CC[C@H](O)C(C)(C)[C@@H]5CC[C@]43C)[C@@H]12`: the Activity entry with MDCK is reported as “Non-Toxic”.

As for `C=C(C)[C@@H]1CC[C@]2(C(=O)NCCNC(=O)c3cc(OCc4ccccc4)c(OCc4ccccc4)c(OCc4ccccc4)c3)CC[C@]3(C)[C@H](CC[C@@H]4[C@@]5(C)CC[C@H](O)C(C)(C)[C@@H]5CC[C@]43C)[C@@H]12`, the Activity result in the series on MDCK is given as “Non-Toxic”.

For the compound `CC1(C)CC[C@]2(C(=O)NCCNC(=O)c3cc(O)cc(O)c3)CC[C@]3(C)C(=CC[C@@H]4[C@@]5(C)CC[C@H](O)C(C)(C)[C@@H]5CC[C@]43C)[C@@H]2C1`, in the series with MDCK, the Activity result is given as “Toxic”. Take `CC1(C)CC[C@]2(C(=O)NCCNC(=O)c3cc(O)c(O)c(O)c3)CC[C@]3(C)C(=CC[C@@H]4[C@@]5(C)CC[C@H](O)C(C)(C)[C@@H]5CC[C@]43C)[C@@H]2C1`: the Activity result in the series on MDCK is “Toxic”. Same read-out and setting: with `CC1(C)CC[C@]2(C(=O)NCCNC(=O)c3ccc(OCc4ccccc4)cc3)[C@H](O)C[C@]3(C)C(=CC[C@@H]4[C@@]5(C)CC[C@H](O)C(C)(C)[C@@H]5CC[C@]43C)[C@@H]2C1` the entry was “Non-Toxic”; with `C=C(C)[C@@H]1CC[C@]2(C(=O)NCCNC(=O)c3ccc(O)cc3)CC[C@]3(C)[C@H](CC[C@@H]4[C@@]5(C)CC[C@H](O)C(C)(C)[C@@H]5CC[C@]43C)[C@@H]12`, “Toxic”.

Turning to `C[C@H]1[C@H](C)CC[C@]2(C(=O)NCCNC(=O)c3ccc(O)cc3)CC[C@]3(C)C(=CC[C@@H]4[C@@]5(C)CC[C@H](O)C(C)(C)[C@@H]5CC[C@]43C)[C@H]12`, in the series with MDCK, the Activity entry is on record as “Toxic”. On to `CC1(C)CC[C@]2(C(=O)NCCNC(=O)c3cc(O)c(O)c(O)c3)[C@H](O)C[C@]3(C)C(=CC[C@@H]4[C@@]5(C)CC[C@H](O)C(C)(C)[C@@H]5CC[C@]43C)[C@@H]2C1`, for which the Activity entry with MDCK is recorded as “Toxic”. Turning to `CC1(C)CC[C@]2(C(=O)NCCNC(=O)c3ccc(O)cc3O)CC[C@]3(C)C(=CC[C@@H]4[C@@]5(C)CC[C@H](O)C(C)(C)[C@@H]5CC[C@]43C)[C@@H]2C1`, in the series with MDCK, the Activity result is listed as “Toxic”. As for `CC1(C)CC[C@]2(C(=O)NCCNC(=O)c3ccc(O)cc3)CC[C@]3(C)C(=CC[C@@H]4[C@@]5(C)CC[C@H](O)C(C)(C)[C@@H]5CC[C@]43C)[C@@H]2C1`, the Activity result in the series with MDCK is listed as “Non-Toxic”. Consider `CC1(C)CC[C@]2(C(=O)NCCNC(=O)/C=C/c3ccc(O)cc3)[C@H](O)C[C@]3(C)C(=CC[C@@H]4[C@@]5(C)CC[C@H](O)C(C)(C)[C@@H]5CC[C@]43C)[C@@H]2C1`, for which the Activity entry with MDCK is “Non-Toxic”. As to `CC1(C)CC[C@]2(C(=O)NCCNC(=O)/C=C/c3ccccc3)[C@H](O)C[C@]3(C)C(=CC[C@@H]4[C@@]5(C)CC[C@H](O)C(C)(C)[C@@H]5CC[C@]43C)[C@@H]2C1`, in the series with MDCK, the Activity result is “Toxic”.

For `C=C(C)[C@@H]1CC[C@]2(C(=O)NCCNC(=O)c3cc(O)c(O)c(O)c3)CC[C@]3(C)[C@H](CC[C@@H]4[C@@]5(C)CC[C@H](O)C(C)(C)[C@@H]5CC[C@]43C)[C@@H]12`, the Activity entry in the series with MDCK was “Toxic”. For the same compound, the outcome in the series on Influenza A virus [1] was Active. As to `C[C@H]1[C@H](C)CC[C@]2(C(=O)NCCNC(=O)/C=C/c3ccc(O)cc3)CC[C@]3(C)C(=CC[C@@H]4[C@@]5(C)CC[C@H](O)C(C)(C)[C@@H]5CC[C@]43C)[C@H]12`, the Activity result in the series on MDCK was “Non-Toxic”.

On to `CCOC(=O)C1=C[C@@H](OC(CC)CC)[C@H](NC(C)=O)[C@@H](N)C1` [OSELTAMIVIR], for which the half-maximal inhibitory concentration (IC50) with Influenza A virus [2] was 16.5 µM. In series [3], this compound gave a cytotoxic concentration (CC50) at 40 h of over 200 µM. Regarding `CC1(C)CC[C@]2(C(=O)NCCNC(=O)/C=C/c3ccccc3)CC[C@]3(C)C(=CC[C@@H]4[C@@]5(C)CC[C@H](O)C(C)(C)[C@@H]5CC[C@]43C)[C@@H]2C1`, the Activity entry in the series on MDCK is on record as “Toxic”. With `C=C(C)[C@@H]1CC[C@]2(C(=O)NCCNC(=O)c3cc(O)cc(O)c3)CC[C@]3(C)[C@H](CC[C@@H]4[C@@]5(C)CC[C@H](O)C(C)(C)[C@@H]5CC[C@]43C)[C@@H]12`, the Activity result with MDCK is “Toxic”. In the case of `C[C@H]1[C@H](C)CC[C@]2(C(=O)NCCNC(=O)c3cc(OCc4ccccc4)cc(OCc4ccccc4)c3)CC[C@]3(C)C(=CC[C@@H]4[C@@]5(C)CC[C@H](O)C(C)(C)[C@@H]5CC[C@]43C)[C@H]12`, the Activity entry with MDCK is on record as “Non-Toxic”. As for `CC1(C)CC[C@]2(C(=O)NCCNC(=O)c3cc(OCc4ccccc4)c(OCc4ccccc4)c(OCc4ccccc4)c3)[C@H](O)C[C@]3(C)C(=CC[C@@H]4[C@@]5(C)CC[C@H](O)C(C)(C)[C@@H]5CC[C@]43C)[C@@H]2C1`, the Activity entry in the series on MDCK is reported as “Non-Toxic”. For the same compound, the result with Influenza A virus [1] was Active. Take `C[C@H]1[C@H](C)CC[C@]2(C(=O)NCCNC(=O)c3ccc(O)cc3O)CC[C@]3(C)C(=CC[C@@H]4[C@@]5(C)CC[C@H](O)C(C)(C)[C@@H]5CC[C@]43C)[C@H]12`: in the series with MDCK, the Activity result is recorded as “Toxic”.

On to `CC1(C)CC[C@]2(C(=O)NCCNC(=O)/C=C/c3ccc(O)cc3)CC[C@]3(C)C(=CC[C@@H]4[C@@]5(C)CC[C@H](O)C(C)(C)[C@@H]5CC[C@]43C)[C@@H]2C1`, for which the Activity result with MDCK was “Non-Toxic”. Consider `CC1(C)CC[C@]2(C(=O)NCCNC(=O)c3cc(OCc4ccccc4)c(OCc4ccccc4)c(OCc4ccccc4)c3)CC[C@]3(C)C(=CC[C@@H]4[C@@]5(C)CC[C@H](O)C(C)(C)[C@@H]5CC[C@]43C)[C@@H]2C1`, for which the Activity result in the series with MDCK is reported as “Non-Toxic”. For the same compound, in the series with Influenza A virus [1], the outcome was Active. As for `C=C(C)[C@@H]1CC[C@]2(C(=O)NCCNC(=O)c3ccc(O)cc3O)CC[C@]3(C)[C@H](CC[C@@H]4[C@@]5(C)CC[C@H](O)C(C)(C)[C@@H]5CC[C@]43C)[C@@H]12`, the Activity result in the series with MDCK was “Toxic”. On the same count and under the same terms, the entry for `CC1(C)CC[C@]2(C(=O)NCCNC(=O)c3cc(O)cc(O)c3)[C@H](O)C[C@]3(C)C(=CC[C@@H]4[C@@]5(C)CC[C@H](O)C(C)(C)[C@@H]5CC[C@]43C)[C@@H]2C1` is “Toxic”; for `C[C@H]1[C@H](C)CC[C@]2(C(=O)NCCNC(=O)c3cc(O)c(O)c(O)c3)CC[C@]3(C)C(=CC[C@@H]4[C@@]5(C)CC[C@H](O)C(C)(C)[C@@H]5CC[C@]43C)[C@H]12` it is “Toxic”; for `CC1(C)CC[C@]2(C(=O)NCCNC(=O)c3ccc(OCc4ccccc4)cc3)CC[C@]3(C)C(=CC[C@@H]4[C@@]5(C)CC[C@H](O)C(C)(C)[C@@H]5CC[C@]43C)[C@@H]2C1` it is “Non-Toxic”.

With `CC1(C)CC[C@]2(C(=O)NCCNC(=O)c3cc(OCc4ccccc4)cc(OCc4ccccc4)c3)[C@H](O)C[C@]3(C)C(=CC[C@@H]4[C@@]5(C)CC[C@H](O)C(C)(C)[C@@H]5CC[C@]43C)[C@@H]2C1`, in the series with MDCK, the Activity result is given as “Non-Toxic”.

As for `C[C@H]1[C@H](C)CC[C@]2(C(=O)NCCNC(=O)c3ccc(OCc4ccccc4)cc3)CC[C@]3(C)C(=CC[C@@H]4[C@@]5(C)CC[C@H](O)C(C)(C)[C@@H]5CC[C@]43C)[C@H]12`, the Activity result with MDCK is “Non-Toxic”. As for `CC1(C)CC[C@]2(C(=O)NCCNC(=O)c3cc(OCc4ccccc4)cc(OCc4ccccc4)c3)CC[C@]3(C)C(=CC[C@@H]4[C@@]5(C)CC[C@H](O)C(C)(C)[C@@H]5CC[C@]43C)[C@@H]2C1`, in the series on MDCK, the Activity entry is listed as “Non-Toxic”.

As to `CC1(C)CC[C@]2(C(=O)NCCNC(=O)c3ccc(O)cc3)[C@H](O)C[C@]3(C)C(=CC[C@@H]4[C@@]5(C)CC[C@H](O)C(C)(C)[C@@H]5CC[C@]43C)[C@@H]2C1`, the Activity entry with MDCK was “Toxic”. On to `C=C(C)[C@@H]1CC[C@]2(C(=O)NCCNC(=O)c3ccc(OCc4ccccc4)cc3)CC[C@]3(C)[C@H](CC[C@@H]4[C@@]5(C)CC[C@H](O)C(C)(C)[C@@H]5CC[C@]43C)[C@@H]12`, for which the Activity entry with MDCK is recorded as “Non-Toxic”.
